Assay results published in ChEMBL document CHEMBL3286203, “Reactive oxygen species (ROS) inducible DNA cross-linking agents and their effect on cancer cells and normal lymphocytes” (J Med Chem, 2014).
Calls of active or inactive are those of the source. No cut-off for these calls is given here.

What was measured:
[1] = test system: SF-539; assay: Cytotoxicity against human SF539 cells assessed as growth inhibition at 10 uM after 48 hrs by SRB assay; format: functional, cell-based
Procedure, shortened: (§1)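 Single-dose screen run by the NCI Developmental Therapeutics Program (NCI-60). Cells were grown in RPMI 1640 with 5% fetal bovine serum and 2 mM L-glutamine. They were plated at 5000–40 000 cells/well, depending on doubling time. Each line was run in two plates and exposed to 10 μM drug for 48 h at 37 °C, 5% CO2, 100% humidity. Read-out was growth percent.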

[2] = test system: SNB-75; assay: Cytotoxicity against human SNB75 cells assessed as growth inhibition at 10 uM after 48 hrs by SRB assay; format: functional, cell-based
Procedure, shortened: (§2)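 NCI-60 DTP human tumour line screen. Cells grown in RPMI 1640 with 5% fetal bovine serum and 2 mM L-glutamine, plated at 5000–40 000 cells/well according to doubling time. Single dose of 10 μM for 48 h at 37 °C, 5% CO2, 95% air, 100% humidity, two plates per line. Read-out is growth percent.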

[3] = test system: U-251; assay: Cytotoxicity against human U251 cells assessed as growth inhibition at 10 uM after 48 hrs by SRB assay; format: functional, cell-based; procedure, shortened: as §2
[4] = test system: Malme-3M; assay: Cytotoxicity against human MALME-3M cells assessed as growth inhibition at 10 uM after 48 hrs by SRB assay; format: functional, cell-based
Procedure, shortened: (§3)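 NCI DTP 60-cell-line screen run at the NCI. Cells were grown in RPMI 1640 with 5% FBS and 2 mM L-glutamine. They were seeded at 5000–40 000 cells/well depending on doubling time and grown in two plates per line. Each was exposed to a single 10 μM dose for 48 h at 37 °C, 5% CO2, 95% air, 100% humidity. Read-out was percent growth.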

[5] = test system: MDA-MB-435; assay: Cytotoxicity against human MDA-MB-435 cells assessed as growth inhibition at 10 uM after 48 hrs by SRB assay; format: functional, cell-based; procedure, shortened: as §1
[6] = test system: SK-MEL-28; assay: Cytotoxicity against human SK-MEL-28 cells assessed as growth inhibition at 10 uM after 48 hrs by SRB assay; format: functional, cell-based; procedure, shortened: as §1
[7] = test system: SK-MEL-5; assay: Cytotoxicity against human SK-MEL-5 cells assessed as growth inhibition at 10 uM after 48 hrs by SRB assay; format: functional, cell-based; procedure, shortened: as §1
[8] = test system: IGROV-1; assay: Cytotoxicity against human IGROV1 cells assessed as growth inhibition at 10 uM after 48 hrs by SRB assay; format: functional, cell-based; procedure, shortened: as §3
[9] = test system: OVCAR-3; assay: Cytotoxicity against human OVCAR3 cells assessed as growth inhibition at 10 uM after 48 hrs by SRB assay; format: functional, cell-based; procedure, shortened: as §1
[10] = test system: OVCAR-4; assay: Cytotoxicity against human OVCAR4 cells assessed as growth inhibition at 10 uM after 48 hrs by SRB assay; format: functional, cell-based; procedure, shortened: as §1
[11] = test system: NCI/ADR-RES; assay: Cytotoxicity against human NCI-ADR-RES cells assessed as growth inhibition at 10 uM after 48 hrs by SRB assay; format: functional, cell-based; procedure, shortened: as §1
[12] = test system: SK-OV-3; assay: Cytotoxicity against human SKOV3 cells assessed as growth inhibition at 10 uM after 48 hrs by SRB assay; format: functional, cell-based; procedure, shortened: as §1
[13] = test system: A498; assay: Cytotoxicity against human A498 cells assessed as growth inhibition at 10 uM after 48 hrs by SRB assay; format: functional, cell-based; procedure, shortened: as §3
[14] = test system: CAKI-1; assay: Cytotoxicity against human Caki1 cells assessed as growth inhibition at 10 uM after 48 hrs by SRB assay; format: functional, cell-based; procedure, shortened: as §3
[15] = test system: RXF 393; assay: Cytotoxicity against human RXF393 cells assessed as growth inhibition at 10 uM after 48 hrs by SRB assay; format: functional, cell-based; procedure, shortened: as §1
[16] = test system: TK-10; assay: Cytotoxicity against human TK10 cells assessed as growth inhibition at 10 uM after 48 hrs by SRB assay; format: functional, cell-based; procedure, shortened: as §2
[17] = test system: UO-31; assay: Cytotoxicity against human UO31 cells assessed as growth inhibition at 10 uM after 48 hrs by SRB assay; format: functional, cell-based; procedure, shortened: as §2
[18] = test system: MCF7; assay: Cytotoxicity against human MCF7 cells assessed as growth inhibition at 10 uM after 48 hrs by SRB assay; format: functional, cell-based; procedure, shortened: as §1
[19] = test system: MDA-MB-231; assay: Cytotoxicity against human MDA-MB-231 cells assessed as growth inhibition at 10 uM after 48 hrs by SRB assay; format: functional, cell-based; procedure, shortened: as §1
[20] = test system: T47D; assay: Cytotoxicity against human T47D cells assessed as growth inhibition at 10 uM after 48 hrs by SRB assay; format: functional, cell-based; procedure, shortened: as §2
[21] = test system: HOP-62; assay: Cytotoxicity against human HOP62 cells assessed as growth inhibition at 10 uM after 48 hrs by SRB assay; format: functional, cell-based; procedure, shortened: as §3
[22] = test system: NCI-H226; assay: Cytotoxicity against human NCI-H226 cells assessed as growth inhibition at 10 uM after 48 hrs by SRB assay; format: functional, cell-based; procedure, shortened: as §1
[23] = test system: NCI-H322M; assay: Cytotoxicity against human NCI-H322M cells assessed as growth inhibition at 10 uM after 48 hrs by SRB assay; format: functional, cell-based; procedure, shortened: as §1
[24] = test system: NCI-H460; assay: Cytotoxicity against human NCI-H460 cells assessed as growth inhibition at 10 uM after 48 hrs by SRB assay; format: functional, cell-based; procedure, shortened: as §1
[25] = test system: COLO 205; assay: Cytotoxicity against human COLO205 cells assessed as growth inhibition at 10 uM after 48 hrs by SRB assay; format: functional, cell-based; procedure, shortened: as §3
[26] = test system: HCT-116; assay: Cytotoxicity against human HCT116 cells assessed as growth inhibition at 10 uM after 48 hrs by SRB assay; format: functional, cell-based; procedure, shortened: as §3
[27] = test system: KM12; assay: Cytotoxicity against human KM12 cells assessed as growth inhibition at 10 uM after 48 hrs by SRB assay; format: functional, cell-based; procedure, shortened: as §3
[28] = test system: SW-620; assay: Cytotoxicity against human SW620 cells assessed as growth inhibition at 10 uM after 48 hrs by SRB assay; format: functional, cell-based; procedure, shortened: as §2
[29] = test system: SF-295; assay: Cytotoxicity against human SF295 cells assessed as growth inhibition at 10 uM after 48 hrs by SRB assay; format: functional, cell-based; procedure, shortened: as §1
[30] = Induction of [32P]-labeled 49-mer oligonucleotide duplex DNA 12 with GNC sequence at terminus (unknown origin) interstrand cross-linking at 1 mM after 16 hrs by PAGE
Procedure, shortened: (§4)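 32P-labelled 12a (1.0 μM) annealed with 1.5 equiv of 12b in 10 mM potassium phosphate pH 7 / 100 mM NaCl (65 °C for 3 min, then slow cooling). Duplex incubated with compound (final 1 μM–5 mM), with or without H2O2, in NaCl and potassium phosphate pH 8 at room temperature for 16 h. Quenched in formamide; 20% denaturing PAGE.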

[31] = Induction of [32P]-labeled 49-mer oligonucleotide duplex DNA 12 with GNC sequence at terminus (unknown origin) interstrand cross-linking at 1 mM after 16 hrs by PAGE in presence of H2O2; procedure, shortened: as §4
[32] = test system: EKVX; assay: Cytotoxicity against human EKVX cells assessed as growth inhibition at 10 uM after 48 hrs by SRB assay; format: functional, cell-based; procedure, shortened: as §3
[33] = test system: SR; assay: Cytotoxicity against human SR cells assessed as growth inhibition at 10 uM after 48 hrs by SRB assay; format: functional, cell-based; procedure, shortened: as §2
[34] = test system: RPMI-8226; assay: Cytotoxicity against human RPMI8226 cells assessed as growth inhibition at 10 uM after 48 hrs by SRB assay; format: functional, cell-based; procedure, shortened: as §1
[35] = test system: MOLT-4; assay: Cytotoxicity against human MOLT4 cells assessed as growth inhibition at 10 uM after 48 hrs by SRB assay; format: functional, cell-based; procedure, shortened: as §1
[36] = test system: HL-60(TB); assay: Cytotoxicity against human HL-60(TB) cells assessed as growth inhibition at 10 uM after 48 hrs by SRB assay; format: functional, cell-based; procedure, shortened: as §3

SMILES	growth inhibition (GI) [1]	growth inhibition (GI) [2]	growth inhibition (GI) [3]	growth inhibition (GI) [4]	growth inhibition (GI) [5]	growth inhibition (GI) [6]	growth inhibition (GI) [7]	growth inhibition (GI) [8]	growth inhibition (GI) [9]	growth inhibition (GI) [10]	growth inhibition (GI) [11]	growth inhibition (GI) [12]	growth inhibition (GI) [13]	growth inhibition (GI) [14]	growth inhibition (GI) [15]	growth inhibition (GI) [16]	growth inhibition (GI) [17]	growth inhibition (GI) [18]	growth inhibition (GI) [19]	growth inhibition (GI) [20]	further results
CC1(C)OB(c2ccc(N(CCBr)CCBr)cc2)OC1(C)C	Active	Active	Active	Active	Active	Active	Active	Active	Active	Active	Active	Active	Active	Active	Active	Active	Active	Active	Active	Active	growth inhibition (GI) [21]: Active; growth inhibition (GI) [22]: Active; growth inhibition (GI) [23]: Active; growth inhibition (GI) [24]: Active; growth inhibition (GI) [25]: Active; growth inhibition (GI) [26]: Active; growth inhibition (GI) [27]: Active; growth inhibition (GI) [28]: Active; growth inhibition (GI) [29]: Active; Activity [30]: inactive; Activity [31]: 37%; growth inhibition (GI) [32]: Active; growth inhibition (GI) [33]: Active; growth inhibition (GI) [34]: Active; growth inhibition (GI) [35]: Active; growth inhibition (GI) [36]: Active
CC1(C)OB(c2ccc(N(CCCl)CCOS(C)(=O)=O)cc2)OC1(C)C	Active	Active	Active	Active	Active	Active	Active	Active	Active	Active	Active	Active	Active	Active	Active	Active	Active	Active	Active	Active	growth inhibition (GI) [21]: Active; growth inhibition (GI) [22]: Active; growth inhibition (GI) [23]: Active; growth inhibition (GI) [24]: Active; growth inhibition (GI) [25]: Active; growth inhibition (GI) [26]: Active; growth inhibition (GI) [27]: Active; growth inhibition (GI) [28]: Active; growth inhibition (GI) [29]: Active; Activity [30]: inactive; Activity [31]: 37%; growth inhibition (GI) [32]: Active; growth inhibition (GI) [33]: Active; growth inhibition (GI) [34]: Active; growth inhibition (GI) [35]: Active; growth inhibition (GI) [36]: Active
